According to ChEMBL document CHEMBL1148449, “Discovery, modeling, and human pharmacokinetics of N-(2-acetyl-4,6-dimethylphenyl)-3-(3,4-dimethylisoxazol-5-ylsulfamoyl)thiophene-2-carboxamide (TBC3711), a second generation, ETA selective, and orally bioavailable endothelin antagonist” (J Med Chem, 2004):

Experiments:
[1] = biological target: Endothelin receptor (Rattus norvegicus) (UniProt P26684+P21451); experiment: Selectivity for endothelin A receptor over endothelin receptor B; assay type: protein assay
Endothelin receptor (Rattus norvegicus), sequence (P21451 whole entry, looked up, one chain of several): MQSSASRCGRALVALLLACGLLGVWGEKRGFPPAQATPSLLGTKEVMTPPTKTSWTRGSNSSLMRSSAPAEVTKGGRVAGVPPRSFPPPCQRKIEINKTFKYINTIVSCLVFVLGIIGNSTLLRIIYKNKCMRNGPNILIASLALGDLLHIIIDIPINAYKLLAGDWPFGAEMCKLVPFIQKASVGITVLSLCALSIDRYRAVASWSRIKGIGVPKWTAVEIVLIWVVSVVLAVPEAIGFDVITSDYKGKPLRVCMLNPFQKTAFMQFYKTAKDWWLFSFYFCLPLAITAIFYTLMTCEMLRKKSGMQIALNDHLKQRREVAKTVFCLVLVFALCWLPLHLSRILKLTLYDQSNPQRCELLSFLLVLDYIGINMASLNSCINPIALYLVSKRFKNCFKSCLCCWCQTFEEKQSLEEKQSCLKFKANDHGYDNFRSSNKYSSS

Endothelin-1 receptor [2] = biological target: T1, Endothelin-1 receptor (Homo sapiens, UniProt P25101); experiment: Displacement of [125I]ET-1 from Endothelin A receptor
T1 sequence (P25101 whole entry): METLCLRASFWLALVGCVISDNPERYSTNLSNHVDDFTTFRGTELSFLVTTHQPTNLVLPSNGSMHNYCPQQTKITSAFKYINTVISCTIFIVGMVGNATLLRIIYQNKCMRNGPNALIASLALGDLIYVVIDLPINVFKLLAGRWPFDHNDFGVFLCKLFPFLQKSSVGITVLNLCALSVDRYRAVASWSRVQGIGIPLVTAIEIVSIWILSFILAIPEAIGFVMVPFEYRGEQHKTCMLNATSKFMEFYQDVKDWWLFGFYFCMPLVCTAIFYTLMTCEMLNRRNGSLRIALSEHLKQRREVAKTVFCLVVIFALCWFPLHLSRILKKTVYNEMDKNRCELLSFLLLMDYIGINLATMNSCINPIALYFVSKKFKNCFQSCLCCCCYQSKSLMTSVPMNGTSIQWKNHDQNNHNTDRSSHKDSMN

[3] = Half life period was evaluated in rat; settings: in vivo
[4] = biological target: Endothelin-1 receptor (Homo sapiens) (UniProt P25101); experiment: Selectivity towards endothelin A receptor in human.
[5] = Cmax in rat plasma after oral dose (50 mg/Kg); assay type: ADME, organism-based; design: dose 50 mg/Kg, route oral
Summary of the method: (§1)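 Rats given 50 mg/kg orally. Plasma was separated at once by centrifugation and stored at -80 °C. Proteins were precipitated with acetonitrile and drug measured by HPLC to give Cmax, AUC and t1/2.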

[6] = (§2) Compound was evaluated for area under the curve expressed as (h*ug/ml); assay type: ADME, organism-based; design: concentration or dose not given beside the values; settings: rat, in vivo; summary of the method: as §1
[7] = Compound was evaluated for oral bioavailability in human; assay type: ADME, organism-based; settings: in vivo, read-out: Activity
Rattus norvegicus [8] = experiment: Compound was evaluated for oral dose to effect 50% inhibition of mean pulmonary arterial pressure (MPAP); assay type: functional, Artery
Summary of the method: (§3)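 Acute hypoxia-induced pulmonary hypertension model in rats. Compound given orally; the oral dose giving 50% inhibition of the increase in mean pulmonary arterial pressure is reported.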

[9] = Half life period was determined; assay type: ADME, organism-based; settings: rat, in vivo; summary of the method: as §1
[10] = Compound was evaluated for oral bioavailability in rats; settings: rat, in vivo
[11] = Half life period was determined; 6-7; assay type: ADME; settings: human
[12] = as §2; assay type: ADME; settings: human; summary of the method: as §1
[13] = Compound was evaluated for oral bioavailability in dog; 90-100; assay type: ADME, organism-based, Canis lupus familiaris; settings: in vivo, read-out: Activity
Endothelin-1 receptor [14] = biological target: T2, Endothelin-1 receptor (Rattus norvegicus, UniProt P26684); experiment: Binding affinity towards Endothelin A receptor
T2 sequence (P26684 whole entry): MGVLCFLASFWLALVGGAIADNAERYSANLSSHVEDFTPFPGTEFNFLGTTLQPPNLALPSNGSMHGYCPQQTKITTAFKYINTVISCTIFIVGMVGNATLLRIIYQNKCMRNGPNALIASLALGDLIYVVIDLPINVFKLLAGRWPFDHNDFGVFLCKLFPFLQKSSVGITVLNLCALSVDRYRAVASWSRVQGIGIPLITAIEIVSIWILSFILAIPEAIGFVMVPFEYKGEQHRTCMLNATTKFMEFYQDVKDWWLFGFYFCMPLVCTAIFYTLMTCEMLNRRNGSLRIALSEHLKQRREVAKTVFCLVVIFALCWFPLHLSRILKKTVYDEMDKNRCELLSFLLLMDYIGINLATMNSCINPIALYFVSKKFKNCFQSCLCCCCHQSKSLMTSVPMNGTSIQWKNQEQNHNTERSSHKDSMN

[15] = biological target: T3, Endothelin receptor type B (Homo sapiens, UniProt P24530); experiment: Inhibitory concentration towards endothelin B receptor in human; assay type: functional
T3 sequence (P24530 whole entry): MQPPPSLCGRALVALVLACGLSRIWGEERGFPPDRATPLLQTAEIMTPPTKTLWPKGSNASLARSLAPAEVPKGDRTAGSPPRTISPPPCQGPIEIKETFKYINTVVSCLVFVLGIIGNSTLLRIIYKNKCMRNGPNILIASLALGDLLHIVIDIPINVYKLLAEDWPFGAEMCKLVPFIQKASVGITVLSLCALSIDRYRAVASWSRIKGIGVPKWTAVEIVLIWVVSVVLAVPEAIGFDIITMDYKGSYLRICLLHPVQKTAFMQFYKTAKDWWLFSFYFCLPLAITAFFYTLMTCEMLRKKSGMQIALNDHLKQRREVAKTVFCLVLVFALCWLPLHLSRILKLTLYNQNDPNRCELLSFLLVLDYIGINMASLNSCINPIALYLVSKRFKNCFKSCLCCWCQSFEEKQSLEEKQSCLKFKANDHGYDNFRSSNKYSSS

[16] = Half life period was evaluated in human; assay type: ADME
Rattus norvegicus [17] = experiment: Compound was evaluated for oral dose to effect 50% inhibition of mean pulmonary arterial pressure; assay type: functional, Artery; summary of the method: as §3
[18] = Half life period was evaluated in dog; 4-4.8; assay type: ADME, organism-based, Canis lupus familiaris; settings: in vivo
[19] = Half life period was evaluated in rat; 5.9-7.5; assay type: ADME, organism-based; settings: in vivo; summary of the method: as §1

| Selectivity [1] | IC50 (Endothelin-1 receptor [2]) [nM] | half-life [3] [min] | Selectivity [4] | Cmax [5] [µg/mL] | AUC [6] [µg·h/mL] | bioavailability [7] [%] | half-life [9] [h] | bioavailability [10] [%] | half-life [11] [h] | AUC [12] [µg·h/mL] | bioavailability [13] [%] | Ki (Endothelin-1 receptor [14]) [nM] | IC50 [15] [nM] | half-life [16] [h] | half-life [18] [h] | half-life [19] [h] | Structure (SMILES) | Activity (Rattus norvegicus [8]) [mg/kg] | Activity (Rattus norvegicus [17]) [mg/kg] |
| --- | --- | --- | --- | --- | --- | --- | --- | --- | --- | --- | --- | --- | --- | --- | --- | --- | --- | --- | --- |
| 56 | 23 | 7.8 |  |  |  |  |  |  |  |  |  |  |  |  |  |  | COc1ccccc1Oc1c(NS(=O)(=O)c2ccc(C(C)C)cn2)nc(-c2ccnc(-c3nnn[nH]3)c2)nc1OCCO [TEZOSENTAN] |  |  |
|  | 0.08 |  | 441000 | 180 | 1310 | > 80 | 5.3 | ~100 | 7 |  |  |  |  |  |  |  | CC(=O)c1cc(C)cc(C)c1NC(=O)c1sccc1S(=O)(=O)Nc1onc(C)c1C | < 1 |  |
| 7000 |  |  | 6500 |  |  | ~80 |  |  |  | 33 | 100 | 0.43 | 9800 | 6.46 | 4.8 | 7.5 | Cc1cc2c(cc1CC(=O)c1sccc1S(=O)(=O)Nc1onc(C)c1Cl)OCO2 [SITAXENTAN] |  | 2.5 |
